Compounds with a hit are over-represented: about 3.5% of the library has one in this group of screens.
RGS4 block = human RGS4 inhibition. HEK293 M3R/RGS4 inducible, Fluo-4 calcium flux; stronger effect = higher value; triggered by carbachol at its EC20. B-score at 10 µM. hit rate 0.45% among 310,000;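 active means B-score, a plate-corrected calcium signal, over three deviations above library mean, with baseline fluorescence within five deviations of library mean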;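 further: RGS4 expression induced by doxycycline in cells with stable M3 receptor; B-score is computed from the integrated fluorescence ratio over baseline after carbachol; higher B-score means a larger calcium signal and so more RGS4 inhibition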
Target sequence (P49798 whole entry, looked up): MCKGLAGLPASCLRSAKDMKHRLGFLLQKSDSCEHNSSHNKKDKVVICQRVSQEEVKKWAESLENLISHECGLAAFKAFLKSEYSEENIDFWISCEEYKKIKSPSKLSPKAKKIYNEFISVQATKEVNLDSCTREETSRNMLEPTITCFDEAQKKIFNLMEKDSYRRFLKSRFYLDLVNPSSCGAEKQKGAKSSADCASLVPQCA
MrgX1 PAM = human MrgX1 positive allosteric modulation, primary screen. Q96LB2. MrgX1-HEK293, Fluo-4 calcium flux, FDSS; stronger effect = higher value. B-score at 10 µM. hit rate 0.63% among 310,000;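 active means plate-corrected calcium response at least 3 library SD above typical, normal starting fluorescence, not activating the receptor alone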;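 further: compound read alongside a low EC10 to EC30 dose of BAM8-22 agonist; peak minus trough fluorescence over baseline measured at the second addition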
Target sequence (Q96LB2 whole entry, looked up): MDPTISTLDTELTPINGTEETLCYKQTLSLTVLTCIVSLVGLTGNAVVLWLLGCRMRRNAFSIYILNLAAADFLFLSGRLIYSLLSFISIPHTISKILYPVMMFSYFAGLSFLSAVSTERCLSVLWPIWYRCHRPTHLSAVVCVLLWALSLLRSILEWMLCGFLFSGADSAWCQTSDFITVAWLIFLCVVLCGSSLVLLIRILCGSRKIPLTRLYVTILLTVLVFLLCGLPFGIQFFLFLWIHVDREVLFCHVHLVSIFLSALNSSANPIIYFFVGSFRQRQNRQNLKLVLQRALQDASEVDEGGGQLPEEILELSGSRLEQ
MrgX1 antagonist = antagonists of human MrgX1 receptor | hit rate 1.3% among 310,000 | Q96LB2 | AID 588676 | MRGX1-HEK293 calcium flux, Fluo-4, BAM8-22 antagonism; stronger effect = lower value | B-score at 10 µM;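 active means calcium-response B-score plate-corrected more than 3 library SD below zero, starting fluorescence within 5 deviations, no agonist response on first addition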;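 further: peak minus trough fluorescence over baseline after final BAM8-22 challenge near maximal dose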
MrgX1 ag = agonists of human MrgX1 receptor. hit rate 0.44% among 310,000. Q96LB2. AID 588627. MrgX1-HEK293 cells, Fluo-4 calcium fluorescence, agonist mode; stronger effect = higher value. B-score at 10 µM;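 active means calcium response B-score plate-corrected fluorescence ratio at least 3 library SD, with starting fluorescence B-score inside 5 SD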
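System – MrgX1-expressing HEK293 cells · Incubation – cells plated overnight, dye loaded 0.5 h 37 °C, 0.5 h room temperature · Technique – kinetic Fluo-4 NW fluorescence of intracellular calcium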
RGS4 pot = RGS4 potentiation or activation; HEK293 M3R/inducible RGS4, carbachol calcium flux Fluo4; stronger effect = lower value; B-score at 10 µM; hit rate 0.92% among 310,000;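 active means B-score of the integrated calcium signal more than 4 SD below the library mean, with starting fluorescence not abnormally high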;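 further: negative B-score means reduced calcium response which marks RGS4 activation or potentiation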
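Assay system: Inducible-RGS4 HEK293 cells carrying M3 receptor | Schedule: Compound preincubation 20 min at room temperature before agonist | Signal: Kinetic calcium fluorescence imaging with Fluo4-AM dye, 2 µM | Read-out basis: B score from integrated fluorescence ratio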
MrgX1 ant reconf = human MrgX1 receptor antagonism, re-confirmation screen; remaining BAM8-22 calcium response % of control (stronger effect = lower value), % at 10 µM; MrgX1-HEK293, BAM8-22 calcium flux, Fluo-4; stronger effect = lower value; shares compounds with MrgX1 antagonist; hit rate 19% among 2,300; AID 602420;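 active means remaining agonist calcium response no higher than 100% minus 3 SD of agonist-only control wells, with starting fluorescence near control levels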;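 further: agonist BAM8-22 given at a near maximal EC90 to ECmax level; peak minus minimum fluorescence divided by baseline after agonist addition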
HEK293 Ca flux = counter-screen for MrgX1 antagonists: effect in parental HEK293 cells; shares compounds with MrgX1 antagonist; Fluo-4 calcium fluorescence, FDSS; fluorescence ratio F(max-min)/F0 at 10 µM; hit rate 2% among 4,000; AID 624111;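 active means duplicate-averaged calcium fluorescence ratio at least three times the standard deviation of buffer wells, a nonspecific response in parental cells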
HEK293 Ca counter = activity in parental HEK293 cells without MrgX1. shares compounds with MrgX1 antagonist. parental HEK293 calcium flux, Fluo-4 fluorescence ratio; stronger effect = higher value. fluorescence ratio F(max-min)/F0 at 10 µM. hit rate 0.4% among 4,000. AID 624114;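 active means calcium fluorescence ratio, averaged over duplicates, at least 3 SD of the buffer-well ratio, meaning a nonspecific response in receptor-free cells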;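 further: untransfected parental HEK293 lacking MrgX1 used as counterscreen for MrgX1 allosteric activators; fluorescence change taken during the second addition on a kinetic imager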
HEK293 Ca cntr2 = activity in parental HEK293 cells lacking MrgX1 receptor; Fluo-4 calcium fluorescence (FDSS); stronger effect = higher value; fluorescence ratio F(max-min)/F0 at 10 µM; shares compounds with MrgX1 antagonist; AID 624115; hit rate 8.7% among 4,000;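 active means calcium fluorescence ratio at least three times the spread of buffer wells, meaning a non-specific response in parental cells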
* = called active by the depositor; i = inactive; . = not tested or not shown; ! = a repeat was not active.

SMILES | RGS4 block | MrgX1 PAM | MrgX1 antagonist | MrgX1 ag | RGS4 pot | MrgX1 ant reconf | HEK293 Ca flux | HEK293 Ca counter | HEK293 Ca cntr2
CCC(C)Nc1nc2c(C)cccn2c(=O)c1C=Nc1ccc(OC)cc1 (stereo not given) | i | i | i | i | i | . | . | . | .
CCCCCOC(=O)Cn1c(=O)oc2ccccc21 | i | i | i | i | i | . | . | . | .
O=C(CCSc1ccccc1)N1CCCC1 | i | i | i | i | i | . | . | . | .
COc1ccc(C(=O)NC(=S)Nc2cccc3ncccc23)cc1[N+](=O)[O-] | i | i | i | i | i | . | . | . | .
CC(=O)Nc1ccc(-c2ccc(NC(C)=O)cc2)cc1 | i | i | i | i | i | . | . | . | .
CCC(=O)N1CCc2cc(S(=O)(=O)NCCc3ccc(S(N)(=O)=O)cc3)ccc21 | i | i | i | i | i | . | . | . | .
c1ccc(-c2nc(N3CCN(c4ccccc4)CC3)nc(-n3ccnc3)n2)cc1 | i | i | i | i | i | . | . | . | .
COc1ccc(C(=O)C2CCCN(Cc3nc4ccccc4nc3C)C2)cc1OC (stereo not given) | i | i | i | i | i | . | . | . | .
C=CCc1cccc(CNc2cnc3ccccc3c2)c1O | i | i | -6.62* | i | i | 81.9%* | i | i | i
CSc1cccc(-c2nnc(NC(=O)c3cccc(N4C(=O)CCC4=O)c3)o2)c1 | i | i | -4.52* | i | i | i | i | i | i
CCCC[C@@H]1CNC(=O)C(=O)N1CC(C)(C)C | i | i | -7.17* | i | i | i | i | i | i
Cc1nc2sc3c(c2c(=O)o1)CC(C)(C)OC3 | i | i | -6.12* | i | i | i | i | i | i
O=C(CCNC(=O)c1ccc(Br)cc1)NCc1ccncc1 | i | i | -6.12* | i | i | i | i | i | i
CC(C)=CCc1c2c(c3occ(-c4ccc(O)cc4)c(=O)c3c1O)C=CC(C)(C)O2 | i | i | i | i | i | . | . | . | .
CN=Cc1cc(-c2ccccc2)sc1O | i | i | -6.16* | i | i | i | i | i | i
Cc1c(C(=O)NCC2CCCO2)oc2ccc(S(=O)(=O)N3CCCCC3)cc12 (stereo not given) | i | i | -7.22* | i | i | 84.4%* | i | i | i
CCc1cccc(CC)c1-n1c(SCC(=O)N2CCc3ccccc3C2)nnc1-c1cccnc1 | i | i | -7.82* | i | i | i | i | i | i
COC1=CC(=O)CC(C)C12Oc1cc(OC)cc(OC)c1C2=O (stereo not given) | i | i | -5.91* | i | i | i | i | i | i
CCSc1nnc(-c2ccncc2)n1Cc1ccccc1 | i | i | -6.51* | i | i | i | i | i | i
COc1ccc(Cl)cc1C(=O)NCC(c1ccco1)N1CCCC1 (stereo not given) | i | i | -5.17* | i | i | i | i | i | i
CC(=O)N(c1ccccc1)C1CCCC1 | i | i | i | i | i | . | . | . | .
O=c1cc(C(F)(F)F)[nH]c2ccc(C(F)(F)F)cc12 | i | i | -4.72* | i | i | i | i | i | i
O=C(NCc1cccs1)C1CCN(S(=O)(=O)c2ccccc2F)CC1 | i | i | i | i | i | . | . | . | .
Cc1cc(Br)ccc1S(=O)(=O)n1ccnc1C | i | i | i | i | i | . | . | . | .
CC(C)(C)C(=O)Nc1cccc(-c2ncon2)c1 | i | i | i | i | i | . | . | . | .
SMILES | RGS4 block | MrgX1 PAM | MrgX1 antagonist | MrgX1 ag | RGS4 pot | MrgX1 ant reconf | HEK293 Ca flux | HEK293 Ca counter | HEK293 Ca cntr2
Cc1nc2ccc(NC(=O)COc3ccccc3F)cc2s1 | i | i | -5.82* | i | i | 80.4%* | i | i | i
CN(CCCOc1ccccc1F)Cc1ccccc1 | i | i | i | i | i | . | . | . | .
CC(N)C12CC3CC(CC(C3)C1)C2 (stereo not given) | i | i | -4.98*! | i | i | i | i | i | i
O=C(NCc1nnc(SCC(=O)N2CCN(c3ccccc3)CC2)o1)c1c(F)cccc1F | i | i | -5.74* | i | i | i | i | i | i
CCOC(=O)c1cc([N+](=O)[O-])sc1NC(=O)c1ccc(S(=O)(=O)N2CC3(C)CC2CC(C)(C)C3)cc1 (stereo not given) | i | i | -11.1* | i | -9.09* | i | 0.478* | i | i
O=C(Nc1cccc([N+](=O)[O-])c1)Nc1cccs1 | i | i | i | i | i | . | . | . | .
COc1cc(C=C2C(=O)OC(c3ccccc3)OC2=O)cc(Br)c1O (stereo not given) | i | i | i | i | i | . | . | . | .
O=C(CNC(=O)c1ccccc1F)N/N=C/c1cccnc1 | i | i | i | i | i | . | . | . | .
CCCCCCCCCCOC(=O)Cn1c(COc2ccc(Cl)cc2)[n+](C)c2ccccc21 | i | i | -10.3* | i | i | i | i | i | i
CC(=O)Nc1ccc(NS(=O)(=O)C(F)(F)F)cc1 | i | i | -8.72* | i | i | i | i | i | i
Cc1cc2c3c(c1)C(C)CC(C)(C)N3C(=O)C2=O (stereo not given) | i | i | i | i | i | . | . | . | .
O=C(NNC(=S)NC(=O)c1ccc(Br)cc1)c1cccc([N+](=O)[O-])c1 | i | i | i | i | i | . | . | . | .
N=c1c2c(-c3ccccc3)c(-c3ccccc3)n(Cc3ccccc3)c2ncn1CCCn1ccnc1 | i | i | i | i | i | . | . | . | .
CCOc1c2ccoc2nc2c(OC)c(OC)ccc12 | i | i | -5.68* | i | i | i | i | i | i
CCOC(=O)Cc1csc(NC(=O)c2c(O)c3c(n(CC(C)C)c2=O)CCCC3)n1 | i | i | -6.84* | i | i | 81.3%* | i | i | i
O=C(CNS(=O)(=O)c1ccc([N+](=O)[O-])cc1)N/N=C/c1ccc(O)cc1O | i | i | -12.8* | i | i | 40.5%* | i | 63.1* | i

Source: PubChem BioAssay
